Here are results for seven molecules from ChEMBL document CHEMBL1926554, “Diarylheptanoids from the seeds of Alpinia katsumadai as heat shock factor 1 inducers” (J Nat Prod, 2011).

Activity calls are given as the source filed them. The calls are words filed in the database; no cut-off is given here.

The test system of test [1] is NCI-H460. The test is described as follows: Induction of HSP70 expression in human NCI-H460 cells at 1 uM after 24 hrs by Western blotting relative to control. The test is classed as functional. A digest of the protocol:
(§1)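 NCI-H460 (human non-small-cell lung cancer) cells treated 24 h. Lysates run on SDS-PAGE, transferred to nitrocellulose, probed with antibodies to HSF1, HSP27 and HSP70, detected by ECL. Band signals normalized to β-actin and compared with untreated cells. Mean ± SD of three independent experiments done in triplicate, p < 0.05 versus untreated.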

The subject of test [2] is NCI-H460. In words: Induction of HSP27 expression in human NCI-H460 cells at 1 uM after 24 hrs by Western blotting relative to control. The test is classed as functional. In short, it runs like this:
as §1
(Immunoblotting shows a protein as a band on a membrane.)

In test [3] the test system is NCI-H460. In words: Cytotoxicity against human NCI-H460 cells after overnight incubation by MTT assay. Type of test: cell-based. In short, it runs like this:
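Human non-small-cell lung cancer NCI-H460 cells. Cytotoxicity read by MTT assay. IC50 taken as the concentration (μM) giving 50% inhibition of cell growth.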
A general note: Formazan colour is commonly taken as a measure of viable cells.

Test [4] deals with NCI-H460. In words: Induction of HSF1 expression in human NCI-H460 cells at 1 uM after 24 hrs by Western blotting relative to control. The test is classed as functional. In short, it runs like this: as §1

The IC50 is the concentration at which inhibition is half-maximal. As to `COc1cc(O)c(C(/C=C/CC(O)CCc2ccccc2)c2ccc(O)cc2)c(O)c1C(=O)/C=C/c1ccc(O)cc1` (mixture of isomers), the “fold change (FC)” value in the test on NCI-H460 [1] was 1.229; with NCI-H460 [2], 1.27; in the test with NCI-H460 [4], 1.316. In the test with NCI-H460 [3], the midpoint of inhibition, the IC50, lay at 45.7 µM.
The molecule `CC(=O)O[C@H]1C(=O)[C@@]2(C)[C@H]([C@H](OC(=O)c3ccccc3)[C@]3(O)C[C@H](OC(=O)[C@H](O)[C@@H](NC(=O)c4ccccc4)c4ccccc4)C(C)=C1C3(C)C)[C@]1(OC(C)=O)CO[C@@H]1C[C@@H]2O` [PACLITAXEL] displayed a 50% inhibitory concentration (IC50) in the test with NCI-H460 [3] of 8 µM.
As to `COc1cc(O)c(C(/C=C/CC(O)CCc2ccccc2)c2ccc(O)cc2)c(O)c1C(=O)/C=C/c1ccccc1` (mixture of isomers), the “fold change (FC)” value in the test with NCI-H460 [1] is 1.313; in the test with NCI-H460 [2], 1.25; in the test with NCI-H460 [4], 1.19. The IC50 in the test on NCI-H460 [3] amounted to 39.8 µM.
Regarding `CC1=C(O)C(=O)C=C2C1=CC=C1[C@@]2(C)CC[C@@]2(C)[C@@H]3C[C@](C)(C(=O)O)CC[C@]3(C)CC[C@]12C` [CELASTROL], the “fold change (FC)” value is reported as 1.371 in the test with NCI-H460 [1], 1.216 with NCI-H460 [2] and 1.066 in the test on NCI-H460 [4]. The molecule also returned an IC50 in the test with NCI-H460 [3] of 12.3 µM.
As to `Oc1ccc(CC[C@H](O)C[C@H](O)/C=C/c2ccccc2)cc1`, the outcome in the test on NCI-H460 [1], in the test on NCI-H460 [2] and in the test with NCI-H460 [4] was inactive.
For `O=C(/C=C/c1ccc(O)cc1)C[C@H](O)CCc1ccccc1`, the outcome in the test with NCI-H460 [1], with NCI-H460 [2] and with NCI-H460 [4] was inactive.
Consider `COc1cc(O)c(C(/C=C/CC(O)CCc2ccc(O)cc2)c2ccc(O)cc2)c(O)c1C(=O)/C=C/c1ccccc1` (mixture of isomers), for which the “fold change (FC)” value with NCI-H460 [1] was 1.373; in the test on NCI-H460 [2], 1.403; in the test with NCI-H460 [4], 1.438. Moreover, inhibition in the test on NCI-H460 [3] was half-maximal at 47.4 µM (IC50).
